Active and inactive are the calls of the source. No cut-off for these calls is given here.

As a reminder, the inhibition is how much of the control response was suppressed.

One data set is filed under the species Homo sapiens. As to the kind of experiment: Inhibition of acetyl-PHF6 amide self-aggregation (unknown origin) in pH 7.4 phosphate buffer at 10 uM and 25 degreeC measured every 1 min for 120 mins under shaking condition by ThT fluorescence assay relative to control.
Conditions: not given
The essentials: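 AcPHF6 dissolved in HFIP, dried overnight, 1 mM water stock used at once. Final 100 μM peptide, 20 μM ThT, 10 μM compound (≤0.1% DMSO) in 50 mM phosphate buffer pH 7.4, 25 °C. Ex 440/em 490 nm read each minute for 120 min, 10 s shaking (400 rpm) before each read. Inhibition from mean signal at 50–60 min; ≥3 wells; mean ± SD of three experiments; DMSO negative control.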
On to `CC(=O)c1c(O)c(C)c(O)c2c1OC1=CC(=O)/C(=C(/C)Nc3c(C)cc(O)cc3C)C(=O)[C@@]12C`, for which the inhibition entry is “inactive”. Turning to `CC(=O)c1c(O)c(C)c(O)c2c1OC1=CC(=O)/C(=C(/C)Nc3ccc4[nH]ccc4c3)C(=O)[C@@]12C`, the inhibition amounted to 39.2%. Same read-out and setting: to `CC(=O)c1c(O)c(C)c(O)c2c1OC1=Cc3c(c(C)nn3-c3ccc(C#N)cc3)C(=O)[C@@]12C` belongs 20.1%.

As for `CC(=O)c1c(O)c(C)c(O)c2c1OC1=Cc3c(c(C)nn3-c3ccc(C(C)(C)C)cc3)C(=O)[C@@]12C`, the inhibition worked out at 22.3%. As to `CC(=O)c1c(O)c(C)c(O)c2c1OC1=Cc3c(c(C)nn3-c3cccc(F)c3)C(=O)[C@@]12C`, the inhibition was determined as 30.3%. On to `CC(=O)c1c(O)c(C)c(O)c2c1OC1=Cc3c(c(C)nn3-c3cccnc3)C(=O)[C@@]12C`, for which the inhibition turned out to be 29.8%. On the same count and under the same terms, to `CC(=O)c1c(O)c(C)c(O)c2c1OC1=CC(=O)/C(=C(/C)Nc3ccc4c(c3)ncn4C)C(=O)[C@@]12C` belongs “inactive”; to `CC(=O)c1c(O)c(C)c(O)c2c1OC1=CC(=O)/C(=C(/C)Nc3ccc(C)cc3O)C(=O)[C@@]12C`, 25.3%; to `CC(=O)c1c(O)c(C)c(O)c2c1OC1=CC(=O)/C(=C(/C)Nc3ccc(N4CCN(C)CC4)cc3)C(=O)[C@@]12C`, 48.2%.

On to `CC(=O)c1c(O)c(C)c(O)c2c1OC1=CC(=O)/C(=C(/C)Nc3ccc(O)cn3)C(=O)[C@@]12C`, for which the inhibition came to 58.3%. On the same count and under the same terms, to `CC(=O)c1c(O)c(C)c(O)c2c1OC1=Cc3c(c(C)nn3-c3nc4ccccc4[nH]3)C(=O)[C@@]12C` belongs 12.2%; to `CC(=O)c1c(O)c(C)c(O)c2c1OC1=CC(=O)/C(=C(/C)Nc3cccc4cccnc34)C(=O)[C@@]12C`, “inactive”.

The compound `CC(=O)c1c(O)c(C)c(O)c2c1OC1=Cc3c(c(C)nn3-c3cnccn3)C(=O)[C@@]12C` showed an inhibition of 38%.

Consider `CC(=O)c1c(O)c(C)c(O)c2c1OC1=CC(=O)/C(=C(/C)Nc3ccc(N)cn3)C(=O)[C@@]12C`, for which the inhibition stood at 46.4%. The same measure, in the same setting: to `CC(=O)c1c(O)c(C)c(O)c2c1OC1=CC(=O)/C(=C(/C)N)C(=O)[C@@]12C` belongs “inactive”. Same read-out and setting: to `CC(=O)C1=C([O-])C=C2Oc3c(C(C)=O)c(O)c(C)c(O)c3[C@]2(C)C1=O.[Na+]` belongs “inactive”. On the same count and under the same terms, then `O=c1c(O)c(-c2cc(O)c(O)c(O)c2)oc2cc(O)cc(O)c12`, with 85.9%. `CC(=O)c1c(O)c(C)c(O)c2c1OC1=CC(=O)/C(=C(/C)Nc3ccc(Cl)cc3O)C(=O)[C@@]12C` gave an inhibition of 48.4%.

For the compound `COc1ccc(-n2nc(C)c3c2C=C2Oc4c(C(C)=O)c(O)c(C)c(O)c4[C@@]2(C)C3=O)cc1`, the inhibition turned out to be 27.2%. In the case of `CC(=O)c1c(O)c(C)c(O)c2c1OC1=CC(=O)/C(=C(/C)Nc3ncccc3O)C(=O)[C@@]12C`, the inhibition is 48%. In turn, `CC(=O)c1c(O)c(C)c(O)c2c1OC1=CC(=O)/C(=C(/C)Nc3ccc(N(C)C)cc3)C(=O)[C@@]12C` came in with an inhibition of 48.1%. Turning to `CC(=O)c1c(O)c(C)c(O)c2c1OC1=CC(=O)/C(=C(/C)Nc3cc(C(C)C)c(O)cc3C)C(=O)[C@@]12C`, the inhibition entry was “inactive”. Turning to `CC(=O)c1c(O)c(C)c(O)c2c1OC1=CC(=O)/C(=C(/C)Nc3ccc(C(=O)O)c(O)c3)C(=O)[C@@]12C`, the inhibition amounted to 27.6%. On the same count and under the same terms, to `CC(=O)c1c(O)c(C)c(O)c2c1OC1=Cc3c(c(C)nn3-c3cccc(C(=O)O)c3)C(=O)[C@@]12C` belongs 40.4%. The same measure, in the same setting: then `CC(=O)c1c(O)c(C)c(O)c2c1OC1=CC(=O)/C(=C(/C)Nc3cc(C)ccc3O)C(=O)[C@@]12C`, with 12.7%; and `COc1cc(N/C(C)=C2\C(=O)C=C3Oc4c(C(C)=O)c(O)c(C)c(O)c4[C@@]3(C)C2=O)cc(OC)c1OC`, with 5.4%. Same read-out and setting: to `CC(=O)c1c(O)c(C)c(O)c2c1OC1=Cc3c(c(C)nn3-c3ccc(S(C)(=O)=O)cc3)C(=O)[C@@]12C` belongs 28.7%; to `CC(=O)c1c(O)c(C)c(O)c2c1OC1=Cc3c(c(C)nn3S(=O)(=O)c3ccccc3)C(=O)[C@@]12C`, “inactive”; to `CC(=O)c1c(O)c(C)c(O)c2c1OC1=Cc3c(c(C)nn3S(=O)(=O)c3ccc(C)cc3)C(=O)[C@@]12C`, “inactive”. As to `CC(=O)c1c(O)c(C)c(O)c2c1OC1=Cc3c(c(C)nn3-c3ccncc3)C(=O)[C@@]12C`, the inhibition amounted to 8.5%. With `CC(=O)c1c(O)c(C)c(O)c2c1OC1=CC(=O)/C(=C(/C)Nc3cccc(N(C)C)c3)C(=O)[C@@]12C`, the inhibition amounted to 11.3%. Same read-out and setting: then `CC(=O)c1c(O)c(C)c(O)c2c1OC1=Cc3c(c(C)nn3-c3ccccc3C(=O)O)C(=O)[C@@]12C`, with 32.8%; and `CC(=O)c1c(O)c(C)c(O)c2c1OC1=Cc3c(c(C)nn3-c3nc4ccccc4s3)C(=O)[C@@]12C`, with “inactive”; and `CC(=O)c1c(O)c(C)c(O)c2c1OC1=CC(=O)/C(=C(/C)Nc3cc(Cl)ccc3O)C(=O)[C@@]12C`, with 22%. The same measure, in the same setting: then `CCOC(=O)c1ccc(-n2nc(C)c3c2C=C2Oc4c(C(C)=O)c(O)c(C)c(O)c4[C@@]2(C)C3=O)cc1`, with 14.5%; and `CC(=O)c1c(O)c(C)c(O)c2c1OC1=Cc3c(c(C)nn3-c3ccc(F)cc3)C(=O)[C@@]12C`, with 26.9%. The compound `CC(=O)c1c(O)c(C)c(O)c2c1OC1=Cc3c(c(C)nn3-c3n[nH]c(=O)c4ccccc34)C(=O)[C@@]12C` showed an inhibition of 9.3%. The compound `CC(=O)c1c(O)c(C)c(O)c2c1OC1=Cc3[nH]nc(C)c3C(=O)[C@@]12C` had an inhibition of 22.5%.

`CC(=O)c1c(O)c(C)c(O)c2c1OC1=CC(=O)/C(=C(/C)N[C@@H](Cc3c[nH]c4ccccc34)C(=O)O)C(=O)[C@@]12C` returned an inhibition of 47.6%.

In turn, `COc1cccc(-n2nc(C)c3c2C=C2Oc4c(C(C)=O)c(O)c(C)c(O)c4[C@@]2(C)C3=O)c1` came in with an inhibition of 24%.

`CC(=O)c1c(O)c(C)c(O)c2c1OC1=CC(=O)/C(=C(/C)NCCCCCO)C(=O)[C@@]12C`: the inhibition entry was “inactive”.

Compound `CC(=O)c1c(O)c(C)c(O)c2c1OC1=Cc3c(c(C)nn3-c3ccccn3)C(=O)[C@@]12C` returned an inhibition of 17.1%. Regarding `CC(=O)c1c(O)c(C)c(O)c2c1OC1=Cc3c(c(C)nn3-c3ccc(C)nn3)C(=O)[C@@]12C`, the inhibition worked out at 40.9%. In the case of `CC(=O)c1c(O)c(C)c(O)c2c1OC1=CC(=O)/C(=C(/C)Nc3cc(C(C)(C)C)c(O)c(C(C)(C)C)c3)C(=O)[C@@]12C`, the inhibition result was “inactive”.

For the compound `CC(=O)c1c(O)c(C)c(O)c2c1OC1=CC(=O)/C(=C(/C)Nc3cnc(N)cn3)C(=O)[C@@]12C`, the inhibition was determined as 44.2%. The same measure, in the same setting: to `CC(=O)c1c(O)c(C)c(O)c2c1OC1=CC(=O)/C(=C(/C)N[C@@H](Cc3ccccc3)C(=O)O)C(=O)[C@@]12C` belongs “inactive”; to `CC(=O)c1c(O)c(C)c(O)c2c1OC1=CC(=O)/C(=C(/C)Nc3ccc4scnc4c3)C(=O)[C@@]12C`, 29.8%; to `CC(=O)c1c(O)c(C)c(O)c2c1OC1=CC(=O)/C(=C(/C)Nc3ccc4c(ccn4C)c3)C(=O)[C@@]12C`, 27.6%. Compound `COc1ccc(-n2nc(C)c3c2C=C2Oc4c(C(C)=O)c(O)c(C)c(O)c4[C@@]2(C)C3=O)cn1` returned an inhibition of 7.7%. On to `CC(=O)c1c(O)c(C)c(O)c2c1OC1=Cc3c(c(C)nn3-c3ccc(S(N)(=O)=O)cc3)C(=O)[C@@]12C`, for which the inhibition was determined as 46.8%. The same measure, in the same setting: to `COc1ccc(S(=O)(=O)n2nc(C)c3c2C=C2Oc4c(C(C)=O)c(O)c(C)c(O)c4[C@@]2(C)C3=O)cc1` belongs “inactive”.

For a further data set, the species on record is Homo sapiens. As to the kind of experiment: Inhibition of acetyl-PHF6 amide self-aggregation (unknown origin) in pH 7.4 phosphate buffer assessed as decrease in absorbance intensity at 10 uM and 25 degreeC measured immediately after 10 sec vibration per minute for 120 mins under shaking condition by circular dichroism spectroscopy.
Conditions: not given
The essentials: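 Fresh samples of 100 μM AcPHF6 with 10 μM compound (≤0.1% DMSO) in 50 mM phosphate buffer pH 7.4. 10 s vibration per minute at 25 °C over 120 min. Spectra 260–200 nm, 1 mm quartz cell, 1 nm bandwidth, 50 nm/min scan. Solvent and compound contributions subtracted, converted to Δε per residue, Savitzky-Golay smoothed.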
(In general: Circular dichroism is widely used to follow secondary structure.)
Regarding `CC(=O)c1c(O)c(C)c(O)c2c1OC1=CC(=O)/C(=C(/C)Nc3ccc(O)cn3)C(=O)[C@@]12C`, the inhibition result was “Active”.

The species entered for a further data set is Homo sapiens. In words: Inhibition of acetyl-PHF6 amide self-aggregation (unknown origin) in pH 7.4 phosphate buffer assessed as absence of fibrillar material at 20 uM and 25 degreeC measured after 10 mins by phosphotungstic acid staining based TEM analysis.
Conditions: not given
With `CC(=O)c1c(O)c(C)c(O)c2c1OC1=CC(=O)/C(=C(/C)Nc3ccc(O)cn3)C(=O)[C@@]12C`, the inhibition entry was “inactive”.

The subject of a further data set is BV-2. In words: Cytotoxicity against mouse BV-2 cells at 20 uM measured after 24 hrs by MTT assay. Particulars: bv-2, 24 h. The class given is cell-based. The essentials:
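Cells in high-glucose DMEM with 10% FBS, 5% CO₂, 37 °C, seeded 3000–5000/well, exposed to compound 24 h. MTT (0.5 mg/mL) 4 h, formazan dissolved in DMSO, absorbance 570 nm (reference 630 nm). Viability as percent of untreated control; mean ± SD, three independent experiments.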
A general note: Tetrazolium dyes change colour on reduction, which living cells bring about.
In the case of `CC(=O)C1=C([O-])C=C2Oc3c(C(C)=O)c(O)c(C)c(O)c3[C@]2(C)C1=O.[Na+]`, the Activity entry is on record as “Toxic”.

Values taken from ChEMBL document CHEMBL4706486, “Usnic acid derivatives as tau-aggregation and neuroinflammation inhibitors” (Eur J Med Chem, 2020).
